Experimental data taken from ChEMBL document CHEMBL2331466, “Neolignanamides, lignanamides, and other phenolic compounds from the root bark of Lycium chinense” (J Nat Prod, 2013).

Columns and labels:
[1] = Antioxidant activity assessed as inhibition of xanthine-xanthine oxidase generated superoxide anion radical production by NBT reduction assay; format: functional
Procedure, shortened: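 Superoxide produced by xanthine/xanthine oxidase. Final reaction contained xanthine 40 μM, xanthine oxidase 0.05 unit/mL, NBT 50 μM (in 20 mM phosphate buffer, pH 7.4) and graded sample concentrations. Incubated 37 °C for 20 min after adding enzyme. Absorbance read at 560 nm against blanks. Values are means of triplicate determinations.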

[2] = system: Radical scavenging activity; test: Antioxidant activity assessed as DPPH radical scavenging activity after 30 mins; format: functional
Procedure, shortened: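 Test samples at 5−100 μg/mL (120 μL) combined with 30 μL of 0.75 mM DPPH in MeOH, in triplicate. Shaken in the dark at room temperature for 30 min, then absorbance read at 517 nm. Scavenging (%) = (1 − As/A0) × 100. IC50 is the concentration giving 50% DPPH inhibition. Trolox (5−100 μM) served as positive control.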

IC50 [1] [µM]	IC50 [2] [µM]	SMILES
49.9	54.1	COc1cc([C@H]2Oc3ccc(/C=C\C(=O)NCCc4ccc(O)cc4)cc3O[C@@H]2CO)ccc1O (relative stereo)
49.9	57.1	COc1cc(/C=C(/C(=O)NCCc2ccc(O)cc2)c2cc(O)c(O)cc2CCC(=O)NCCc2ccc(O)cc2)cc(OC)c1O
52.6	63.5	O=C(/C=C/c1ccc(O)cc1)NCCc1ccc(O)cc1 [N-P-COUMAROYL TYRAMINE]
44.4	55.2	COc1cc([C@H]2Oc3ccc(/C=C/C(=O)NCCc4ccc(O)cc4)cc3O[C@@H]2CO)ccc1O (relative stereo)
50.1	46.5	COc1cc2c(c(OC)c1O)C(c1ccc(O)c(O)c1)C(C(=O)NCCc1ccc(O)cc1)C(C(=O)NCCc1ccc(O)cc1)=C2 (stereo not given)
46.4	49.8	COc1cc(O)cc([C@H]2Oc3ccc(/C=C/C(=O)NCCc4ccc(O)cc4)cc3O[C@@H]2C(=O)NCCc2ccc(O)cc2)c1 (relative stereo)
44.1	48.2	COc1cc(O)cc([C@H]2Oc3ccc(/C=C\C(=O)NCCc4ccc(O)cc4)cc3O[C@@H]2C(=O)NCCc2ccc(O)cc2)c1 (relative stereo)

The next lines start with the compound.

SMILES	IC50 [1] [µM]	IC50 [2] [µM]
O=C(/C=C/c1ccc(O)c(O)c1)NCCc1ccc(O)cc1	44.1	47.6
COc1ccc(/C=C/C(=O)NCCc2ccc(O)cc2)cc1O	48.8	67.7
COc1cc2c(c(OC)c1O)[C@H](c1ccc(O)c(O)c1)[C@@H](C(=O)NCCc1ccc(O)cc1)C(C(=O)NCCCCNC(C)=O)=C2 (relative stereo)	58	67
O=C(CCc1ccc(O)c(O)c1)NCCc1ccc(O)cc1	30.2	61.2
COc1cc(/C=C(/C(=O)NCCCCNC(C)=O)c2cc(O)c(O)cc2CCC(=O)NCCc2ccc(O)cc2)cc(OC)c1O	52.7	64.7
Cc1c(C)c2c(c(C)c1O)CCC(C)(C(=O)O)O2 (stereo not given) [TROLOX]	27.2	33.5
COc1cc(/C=C\C(=O)NCC(O)c2ccc(O)cc2)ccc1O (stereo not given)	22.2	61.2
COc1cc(/C=C(/C(=O)NCCCCNC(C)=O)c2cc(O)c(O)cc2CCC(=O)NCCc2ccc(O)cc2)ccc1O	56.5	65.2
